Laboratory results: ChEMBL document CHEMBL4251591, “Primaquine hybrids as promising antimycobacterial and antimalarial agents” (Eur J Med Chem, 2018)
In brackets after ≈: the same amount, converted by molar mass.

Key:
[1] = system: Mycobacterium avium complex sp.; assay: Antimycobacterial activity against Mycobacterium avium complex CIT19/06 clinical isolate after 5 days by Alamar Blue assay; type: functional; conditions: CIT19/06, 120 h
[2] = system: Mycobacterium tuberculosis; assay: Antimycobacterial activity against Mycobacterium tuberculosis H37Ra ATCC 25177 after 7 days by Alamar Blue assay; type: functional; conditions: H37Ra ATCC 25177, 168 h
How it was run: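 Log-phase culture washed and resuspended in supplemented Middlebrook 7H9GC broth, adjusted to McFarland No. 1, then diluted 1:20. Equal volumes of culture and DMSO-prepared compound dilutions were tested in duplicate for 7 days. 10% AlamarBlue was added, with 570/600 nm readings for background and after 24 h reincubation. Blue meant no growth, pink meant growth. MIC was the lowest concentration without visible growth.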

[3] = system: Mycobacterium avium; assay: Antimycobacterial activity against Mycobacterium avium subsp. paratuberculosis CIT03 clinical isolate after 11 days by Alamar Blue assay; type: functional; conditions: CIT03, 264 h
[4] = system: HEK293; assay: Cytotoxicity against human HEK293 cells; type: cell-based

Compound	MIC [1] [µg/mL]	MIC [2] [µg/mL]	MIC [3] [µg/mL]	IC50 [4] [µg/mL]
COc1cc(NC(C)CCCNC(=O)Nc2ccc(Br)cc2)c2ncccc2c1 (stereo not drawn)	16 (≈ 35 µM)	8 (≈ 17.5 µM)	16 (≈ 35 µM)	200 (≈ 437 µM)
COc1cc(NC(C)CCCNC(=O)Nc2ccc(C(F)(F)F)cc2)c2ncccc2c1 (stereo not drawn)	16 (≈ 35.8 µM)	4 (≈ 8.96 µM)	8 (≈ 17.9 µM)	200 (≈ 448 µM)
